Published values of several laboratories.
Each line is one published result; the experiments were not run side by side.
Target: AP2-associated protein kinase 1 (AAK1, Homo sapiens, UniProt Q2M2I8)

SMILES	test	conditions	remaining binding [%]
COc1ncc2cc3ccccc3nc2c1C#N	cell-free assay, competition with immobilised ligand	5 µM	96
CC(=O)N1CCC(c2ccc(C(=O)NC(=N)N)cc2C(F)(F)F)CC1	binding	1 µM	100
FC(F)(F)Oc1cccc(-c2cnc3ccc(-c4ccncc4)nn23)c1	cell-free assay, competition with immobilised ligand	5 µM	14
c1cncc(-c2cccc(Nc3nccc(NC4CCCCC4)n3)c2)c1	binding, competition with immobilised ligand	10 µM	33
O=C(NCc1ncc(C(F)(F)F)cc1Cl)c1ccc2c(c1)C1(CCS(=O)(=O)CC1)[C@@H](C1CC1)N2S(=O)(=O)c1ccc(F)cc1	binding	1 µM	100
O=C(c1ccc(Nc2ncc(Cl)c(-c3ccc(Cl)s3)n2)cc1)N1CCC(N2CCCC2)CC1	binding, competition with immobilised ligand	1 µM	41
CC(=O)C1=C(C)N(c2cccc(C(F)(F)F)c2)C(=O)N[C@@H]1c1ccc(C#N)nc1	binding	1 µM	100
COc1cnc(Nc2cccc(S(N)(=O)=O)c2)nc1N1CCN(c2ccccc2)C(=O)C1	binding, competition with immobilised ligand	1 µM	84
O=C(NCC1CCOCC1)c1n[nH]cc1NC(=O)c1c(F)cccc1F	binding, competition with immobilised ligand	1 µM	86
C[C@H]1CCN(c2nccc(-c3cnn4ncccc34)n2)C1	binding	1 µM	64
O=C(c1ccc(Nc2nccc(-c3cc4ccccc4s3)n2)cc1)N1CCC(N2CCCC2)CC1	binding, competition with immobilised ligand	1 µM	21
O=C(O)c1cc(-c2ccc(C3CCNCC3)cc2)c2ccc(-c3ccc(C(F)(F)F)cc3)cc2c1	binding	1 µM	100
CN(C)c1ncc(F)c(-c2cnn3ncccc23)n1	binding	1 µM	89
O=C(c1ccc(Nc2ncc(Cl)c(-c3cc4ccccc4s3)n2)cc1)N1CCC(N2CCCC2)CC1	binding, competition with immobilised ligand	1 µM	29
c1cnn2ncc(-c3ccnc(N4CCC45COC5)n3)c2c1	binding	1 µM	76
CN(c1ccnc(CNc2nc(Nc3ccc4c(c3)CC(=O)N4)ncc2C(F)(F)F)n1)S(C)(=O)=O	binding	1 µM	27
COc1ccnn2ncc(-c3ccnc(N(C)C)n3)c12	binding	1 µM	100
CNC(=O)[C@@H]1CC[C@@H](n2c(-c3ccc4cnccc4c3)nc3ccc(C(=O)NCc4cccc(C(N)=O)c4)cc32)C1	binding, competition with immobilised ligand	1 µM	93
CN(C)c1nccc(-c2cnn3ncccc23)n1	binding	1 µM	75
CCCCN(CCCC)C(=O)CN1C[C@H](c2cc(OC)c3c(c2)OCO3)[C@@H](C(=O)O)[C@@H]1CC(C)(C)CCC	binding	1 µM	100
N[C@H]1CCN(c2nccc(-c3cnn4ncccc34)n2)C1	binding	1 µM	91
N#CC1(c2ccccn2)CCN(Cc2cc(C(=O)N3CCCC3)c(=O)n3ccccc23)CC1	binding	1 µM	100
